Reference: ChEMBL document CHEMBL2150854, “Macrocyclic Hedgehog Pathway Inhibitors: Optimization of Cellular Activity and Mode of Action Studies” (ACS Med Chem Lett, 2012)
Each block holds one compound with its values, some of them ahead of it. Activity calls are given as the source filed them. The calls are words filed in the database; no cut-off is given here.

Tests used:
[1] = biological target: Protein smoothened (Mus musculus) (UniProt P56726); test: Inhibition of Smo in mouse C3H10T1/2 cells assessed as inhibition of human Shh-induced cell differentiation after 48 hrs by alkaline phosphatase reporter assay relative to cyclopamine; format: cell-based; details: C3H 10T1/2
Protein smoothened (Mus musculus), sequence (P56726 whole entry): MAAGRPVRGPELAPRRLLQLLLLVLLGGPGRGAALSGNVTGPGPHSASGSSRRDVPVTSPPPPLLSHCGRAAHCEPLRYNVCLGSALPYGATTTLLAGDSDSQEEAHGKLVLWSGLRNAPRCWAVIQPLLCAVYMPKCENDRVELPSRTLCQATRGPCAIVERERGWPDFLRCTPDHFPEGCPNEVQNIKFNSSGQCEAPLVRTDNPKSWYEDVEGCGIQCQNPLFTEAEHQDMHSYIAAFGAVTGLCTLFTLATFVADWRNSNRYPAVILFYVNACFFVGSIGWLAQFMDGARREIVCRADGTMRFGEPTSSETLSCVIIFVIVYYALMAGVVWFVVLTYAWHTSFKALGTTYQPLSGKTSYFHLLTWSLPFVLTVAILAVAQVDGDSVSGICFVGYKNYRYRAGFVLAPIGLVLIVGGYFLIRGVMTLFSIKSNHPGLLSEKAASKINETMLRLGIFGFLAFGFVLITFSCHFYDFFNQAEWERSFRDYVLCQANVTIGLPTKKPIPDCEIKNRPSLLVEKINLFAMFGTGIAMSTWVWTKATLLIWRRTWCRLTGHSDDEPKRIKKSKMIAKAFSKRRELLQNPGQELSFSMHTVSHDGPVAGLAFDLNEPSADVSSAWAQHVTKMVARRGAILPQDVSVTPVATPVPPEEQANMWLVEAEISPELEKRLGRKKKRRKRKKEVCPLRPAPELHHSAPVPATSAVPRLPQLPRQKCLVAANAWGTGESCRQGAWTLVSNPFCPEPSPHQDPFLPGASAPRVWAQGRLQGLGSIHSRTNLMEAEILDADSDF
Method in brief: (§1)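 Murine mesenchymal C3H10T1/2 cells were induced to differentiate with Shh protein. Differentiation was read as alkaline phosphatase expression, quantified with fluorescent substrates. Uninduced cells served as baseline. IC50 was taken from dose–response curves.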

C3H 10T1/2 [2] = test: Effect on SAG-induced Gli1 transcription in mouse C3H10T1/2 cells at 103 to 25000 nM by qPCR analysis; format: functional, cell-based
Method in brief: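 Double-titration (Schild-type) design in murine mesenchymal C3H10T1/2 cells. Gli1 expression is induced by a series of SAG concentrations, each combined with several inhibitor concentrations. Gli1 mRNA is quantified by real-time qPCR with Actb as internal control. SAG dose–response curves are compared across inhibitor levels for shifts and for the maximal induction.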

[3] = biological target: Sonic hedgehog protein (Homo sapiens) (UniProt Q15465); test: Inhibition of human Shh-induced mouse C3H10T1/2 cell differentiation after 48 hrs by alkaline phosphatase reporter assay relative to cyclopamine; details: C3H 10T1/2; method in brief: as §1
Sonic hedgehog protein (Homo sapiens), sequence (Q15465 24-197 limits assumed): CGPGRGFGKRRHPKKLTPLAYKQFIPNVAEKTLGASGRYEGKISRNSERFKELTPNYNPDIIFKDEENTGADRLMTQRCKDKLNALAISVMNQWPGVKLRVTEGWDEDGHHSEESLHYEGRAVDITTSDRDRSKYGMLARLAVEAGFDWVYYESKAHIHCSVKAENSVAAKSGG

C3H 10T1/2 [4] = test: Effect on purmorphamine-induced Gli1 transcription in mouse C3H10T1/2 cells at 103 to 25000 nM by qPCR analysis; format: functional, cell-based
[5] = biological target: Protein smoothened (Mus musculus) (UniProt P56726); test: Ratio of IC50 for Smo in mouse C3H10T1/2 cells assessed as inhibition of human Shh-induced Gli1 transcriptional activity in presence of SAG to IC50 for Smo in mouse C3H10T1/2 cells assessed as inhibition of human Shh-induced Gli1 transcriptional activity; format: cell-based; details: C3H 10T1/2
[6] = biological target: Protein smoothened (Mus musculus) (UniProt P56726); test: Inhibition of Smo in mouse Ptch-deficient MEF cells assessed as inhibition of Shh-induced Gli-responsive betagalactosidase activity after 30 hrs by BetaGLo assay in presence of SAG; format: cell-based
Method in brief: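 Ptch-/- MEF β-gal reporter cells were given an inhibitor dose range together with 20 nM SAG. β-Gal activity was read, with untreated cells and 100 nM KAAD-cyclopamine-treated cells as reference levels.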

Protein smoothened [7] = biological target: T1, Protein smoothened (Mus musculus, UniProt P56726); test: Inhibition of Smo in mouse C3H10T1/2 cells assessed as inhibition of human Shh-induced Gli1 transcriptional activity after 48 hrs by RT-PCR analysis; format: cell-based, C3H 10T1/2
T1 sequence (P56726 whole entry): as the sequence (P56726 whole entry) above
Method in brief: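 Murine mesenchymal C3H10T1/2 cells were activated with Shh protein and exposed to inhibitor. Gli1 mRNA was quantified by real-time qPCR, normalised to Actb as internal control, and IC50 was taken from dose–response curves.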

[8] = biological target: Protein smoothened (Mus musculus) (UniProt P56726); test: Competitive inhibition of Smo in mouse C3H10T1/2 cells assessed as inhibition of purmorphamine-induced Gli1 transcriptional activity at 103 to 25000 nM by qPCR analysis; format: cell-based; details: C3H 10T1/2
[9] = biological target: Protein smoothened (Mus musculus) (UniProt P56726); test: Inhibition of Smo in mouse C3H10T1/2 cells assessed as inhibition of human Shh-induced Gli1 transcriptional activity after 48 hrs by RT-PCR analysis relative to cyclopamine; format: cell-based; details: C3H 10T1/2
[10] = biological target: Protein smoothened (Mus musculus) (UniProt P56726); details: C3H 10T1/2, at 103 to 25000 nM
Protein smoothened [11] = biological target: T1, Protein smoothened; test: Inhibition of Smo in mouse Ptch-deficient MEF cells assessed as inhibition of Shh-induced Gli1 transcriptional activity; format: cell-based
[12] = biological target: Protein smoothened (Mus musculus) (UniProt P56726); test: Inhibition of Smo in mouse Ptch-deficient MEF cells assessed as inhibition of Shh-induced Gli1 transcriptional activity in presence of SAG; format: cell-based
Protein smoothened [13] = biological target: T1, Protein smoothened; test: Inhibition of Smo in mouse Ptch-deficient MEF cells assessed as inhibition of Shh-induced Gli-responsive betagalactosidase activity after 30 hrs by BetaGLo assay; format: cell-based
[14] = biological target: Protein smoothened (Mus musculus) (UniProt P56726); test: Inhibition of Smo in mouse C3H10T1/2 cells assessed as inhibition of human Shh-induced Gli1 transcriptional activity after 48 hrs by RT-PCR analysis in presence of SAG; format: cell-based; details: C3H 10T1/2
[15] = biological target: Protein smoothened (Mus musculus) (UniProt P56726); details: C3H 10T1/2, 55.5 to 4500 nM
C3H 10T1/2 [16] = test: Effect on purmorphamine-induced Gli1 transcription in mouse C3H10T1/2 cells at 55.5 to 4500 nM by qPCR analysis; format: functional, cell-based
[17] = biological target: Protein smoothened (Mus musculus) (UniProt P56726); test: Competitive inhibition of Smo in mouse C3H10T1/2 cells assessed as inhibition of purmorphamine-induced Gli1 transcriptional activity at 309 to 25000 nM by qPCR analysis; format: cell-based; details: C3H 10T1/2

Imax [1]: 69%
Structure (SMILES): C[C@H]1NC(=O)[C@H](CC(=O)NCc2ccc(Cl)cc2)C/C=C/CCC(=O)O[C@@H]1c1ccccc1

Imax [3]: 47%
Structure (SMILES): O=C(C[C@@H]1C/C=C/CCC(=O)O[C@H](c2ccccc2)CNC1=O)NCc1ccc(Cl)cc1
Activity (C3H 10T1/2 [2]): inactive
Activity (C3H 10T1/2 [4]): inactive

Imax [1]: 59%
Structure (SMILES): C[C@H]1[C@@H](c2ccccc2)OC(=O)CCCCC[C@@H](CC(=O)NCc2ccc(Cl)cc2)C(=O)N1C

Imax [1]: 47%
Structure (SMILES): O=C(CN1C/C=C/CCC(=O)N[C@H](c2ccccc2)COC1=O)NCc1ccc(Cl)cc1

Imax [1]: 41%
Structure (SMILES): CC(C)N[C@H]1C/C=C/C[C@@H](CC(=O)NCc2ccc(Cl)cc2)C(=O)NC[C@@H](c2ccccc2)OC1=O

Imax [1]: 50%
Structure (SMILES): O=C(C[C@@H]1C/C=C/CCC(=O)O[C@H](c2ccccc2)CNC1=O)NCc1cccc(Cl)c1

Imax [1]: 78%
Structure (SMILES): C[C@H]1[C@@H](c2ccccc2)OC(=O)CC/C=C/C[C@@H](CC(=O)NCc2ccc(Cl)cc2)C(=O)N1C

Imax [1]: 106%
Structure (SMILES): O=C(C[C@@H]1C/C=C/C[C@H](Cc2ccccc2)C(=O)N[C@H](c2ccccc2)COC1=O)NCc1ccc(Cl)cc1

Imax [1]: 90%
Structure (SMILES): O=C(C[C@@H]1C/C=C/CCC(=O)N[C@H](c2ccc(F)cc2)COC1=O)NCc1ccc(Cl)cc1

Imax [1]: 60%
Structure (SMILES): CC(C)(C)OC(=O)C[C@@H]1C/C=C/CCC(=O)N[C@H](c2ccccc2)COC1=O

Imax [1]: 54%
Structure (SMILES): CC(C)[C@@H]1COC(=O)[C@H](CC(=O)NCc2ccc(Cl)cc2)C/C=C/CCC(=O)N1

Imax [1]: 53%
Structure (SMILES): CCCC[C@@H]1COC(=O)[C@H](CC(=O)NCc2ccc(Cl)cc2)C/C=C/CCC(=O)N1

Structure (SMILES): O=C(C[C@@H]1C/C=C/CCC(=O)N[C@H](c2ccc(Cl)cc2)COC1=O)NCc1ccc(Cl)cc1
Ratio IC50 [5]: 32
inhibition [6]: inactive
IC50 (Protein smoothened [7]): 0.4 µM
inhibition [8]: Active
Imax [1]: 105%
Imax [9]: 100%
inhibition [10]: Active
IC50 (Protein smoothened [11]): 3.5 µM
inhibition [12]: inactive
IC50 (Protein smoothened [13]): 2 µM
inhibition [14]: inactive

Imax [1]: 86%
Structure (SMILES): O=C(C[C@@H]1C/C=C/CCC(=O)N[C@H](c2ccccc2)COC1=O)NCc1ccc(Cl)cc1

Imax [1]: 77%
Structure (SMILES): C[C@@H]1NC(=O)[C@H](CC(=O)NCc2ccc(Cl)cc2)C/C=C/CCC(=O)O[C@@H]1c1ccccc1

Imax [1]: 40%
Structure (SMILES): O=C(C[C@@H]1C/C=C/CCC(=O)N[C@@H]2c3ccccc3C[C@@H]2OC1=O)NCc1ccc(Cl)cc1

Imax [1]: 104%
Structure (SMILES): CN1C[C@@H](c2ccccc2)OC(=O)CC/C=C/C[C@@H](Cc2ccc(Cl)cc2)C1=O

Imax [1]: 95%
Structure (SMILES): O=C(C[C@@H]1C/C=C/CCC(=O)N[C@@H](c2ccccc2)COC1=O)NCc1ccc(Cl)cc1

Imax [1]: 75%
Structure (SMILES): O=C(C[C@@H]1C/C=C/CCC(=O)N[C@H](C2CCCCC2)COC1=O)NCc1ccc(Cl)cc1

Imax [1]: 78%
Structure (SMILES): C[C@H]1C/C=C/C[C@@H](CC(=O)NCc2ccc(Cl)cc2)C(=O)OC[C@@H](c2ccccc2)NC1=O

Structure (SMILES): CC1=C2C[C@H]3[C@@H](CC=C4C[C@@H](O)CC[C@@]43C)[C@@H]2CC[C@]12O[C@@H]1C[C@H](C)CN[C@H]1[C@H]2C
inhibition [15]: Active
inhibition [6]: inactive
Activity (C3H 10T1/2 [16]): inactive
inhibition [12]: inactive
inhibition [14]: inactive

Imax [1]: 77%
Structure (SMILES): O=C(C[C@@H]1C/C=C/CCC(=O)OC[C@@H]2CCCN2C1=O)NCc1ccc(Cl)cc1

Structure (SMILES): O=C(C[C@@H]1C/C=C/CCC(=O)N[C@H](Cc2ccccc2)COC1=O)NCc1ccc(Cl)cc1
inhibition [17]: Active
Ratio IC50 [5]: 18
inhibition [6]: inactive
Imax [1]: 90%
inhibition [10]: Active
IC50 (Protein smoothened [11]): 8.8 µM
inhibition [12]: inactive
IC50 (Protein smoothened [13]): 8.1 µM
inhibition [14]: inactive

Imax [1]: 28%
Structure (SMILES): O=C(C[C@@H]1C/C=C/CCC(=O)O[C@H](c2ccccc2)CNC1=O)NCCCC(F)(F)F

IC50 (Protein smoothened [7]): 4.3 µM
Imax [9]: 85%
Structure (SMILES): O=C(C[C@@H]1C/C=C/CCC(=O)N[C@H](c2ccc(Cl)cn2)COC1=O)NCc1ccc(Cl)cc1

Imax [1]: 97%
Structure (SMILES): C[C@H]1C/C=C\C[C@@H](CC(=O)NCc2ccc(Cl)cc2)C(=O)OC[C@@H](c2ccccc2)NC1=O
